In ChEMBL document CHEMBL1142561, “Prenylflavonoids and phloroglucinol derivatives from hops (Humulus lupulus)” (J Nat Prod, 2005):

Legend:
RAW264.7 [1] = assay: Inhibition of LPS/IFN-gamma-induced NO production in mouse RAW264.7 cells after 16 hrs; format: functional, cell-based; settings: RAW264.7, 16 h
Summary of the method: (§1)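 RAW 264.7 macrophages in RPMI 1640 with 10% FBS, 2 mM L-glutamine, penicillin/streptomycin, seeded at 5 × 10⁵ cells/mL. After 1 h, stimulated with LPS (100 ng/mL) plus IFN-γ (100 units/mL) and samples in DMSO (0.2% final) for 16 h at 37 °C. Supernatant nitrite measured by Griess assay at 570 nm against NaNO₂ standards. Inhibition rate taken relative to LPS/IFN-only wells.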

[2] = Cytotoxicity against mouse RAW264.7 cells assessed as cell viability at <10 uM after 16 hrs by MTT assay; format: cell-based; settings: read-out: Activity
Summary of the method: (§2)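 RAW 264.7 cells grown in RPMI 1640 with 10% FBS, 2 mM L-glutamine, penicillin/streptomycin. Seeded at 5 × 10⁵ cells/mL in 96-well plates and co-treated with LPS (100 ng/mL), IFN-γ (100 units/mL) and samples in DMSO (0.2% final) for 16 h at 37 °C. MTT (200 μg/mL) added for a further 4 h. Formazan dissolved in DMSO, A540 read, compared with nontreated cells.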

RAW264.7 [3] = assay: Cytotoxicity against mouse RAW264.7 cells assessed as cell viability at 20 uM after 16 hrs by MTT assay; format: cell-based; settings: raw264.7, 16 h; summary of the method: as §2
[4] = Cytotoxicity against mouse RAW264.7 cells assessed as cell viability at 200 uM after 16 hrs by MTT assay; format: cell-based; settings: read-out: Activity; summary of the method: as §2
RAW264.7 [5] = assay: Inhibition of LPS/IFN-gamma-induced NO production in mouse RAW264.7 cells at non cytotoxic concentration after 16 hrs; format: functional; summary of the method: as §1
RAW264.7 [6] = assay: Cytotoxicity against mouse RAW264.7 cells after 16 hrs by MTT assay; format: cell-based; settings: raw264.7, 16 h; summary of the method: as §2
[7] = Cytotoxicity against mouse RAW264.7 cells assessed as cell viability at 2 uM after 16 hrs by MTT assay; format: cell-based; settings: read-out: Activity; summary of the method: as §2

IC50 (RAW264.7 [1]) | Structure (SMILES) | viability at 16 h [2] | Activity (RAW264.7 [3]) | viability at 16 h, 200 µM [4] | inhibition (INH) (RAW264.7 [5]) | Activity (RAW264.7 [6]) | viability at 16 h, 2 µM [7]
> 100 µM | CC(C)C(=O)c1c(O)ccc2c1OC(C(C)(C)O)C2 (centres undefined) [LUPULONE F] |  |  |  |  |  | 
17 µM | CC(C)=CCC1=C(O)C(C(=O)CC(C)C)=C(O)C(CC=C(C)C)(CC=C(C)C)C1=O [LUPULONE] |  |  |  | <40% | Toxic | 
5.6 µM | COc1cc2c(c(O)c1C(=O)/C=C/c1ccc(O)cc1)CC(O)C(C)(C)O2 (centres undefined) [XANTHOHUMOL B] | > 95% |  |  |  |  | 
9.4 µM | C=C(C)C(O)Cc1c(O)cc(OC)c(C(=O)/C=C/c2ccc(O)cc2)c1O (centres undefined) [XANTHOHUMOL D] | > 95% |  |  |  |  | 
8.3 µM | COc1cc(O)c(CC=C(C)C)c(O)c1C(=O)/C=C/c1ccc(O)cc1 [XANTHOHUMOL] | > 95% |  |  |  |  | 

The next lines start with the compound.

Structure (SMILES) | IC50 (RAW264.7 [1]) | viability at 16 h [2] | Activity (RAW264.7 [3]) | viability at 16 h, 200 µM [4] | inhibition (INH) (RAW264.7 [5]) | Activity (RAW264.7 [6]) | viability at 16 h, 2 µM [7]
COc1cc(O)c(CC(O)C(C)(C)OC)c(O)c1C(=O)/C=C/c1ccc(O)cc1 (racemic) | 6.5 µM | > 95% |  |  |  |  | 
COc1cc(O)c(CC=C(C)C)c(O)c1C(=O)CCc1ccc(O)cc1 [DIHYDROXANTHOHUMOL] | 23 µM | > 95% | Non-toxic |  |  |  | 
CC(C)=CCC1(CC=C(C)C)C(=O)C(O)=C(O)C1=O [HULUPINIC ACID] | > 100 µM |  |  | > 95% |  |  | 
CC(C)=CCC1=C2OC(C)(C)C=CC2(CC=C(C)C)C(=O)C(C(=O)CC(C)C)=C1O (centres undefined) [LUPULONE A] | 20 µM |  |  |  | <40% | Toxic | 
CC(C)=CCC1=C2OC(C)(C)C=CC2(CC=C(C)C)C(=O)C(C(=O)C(C)C)=C1O (centres undefined) [LUPULONE B] | 14 µM |  |  |  | <40% | Toxic | 
CC(C)=CCC1(CC=C(C)C)C(=O)C2=C(OC(C(C)(C)O)C2)C(C(=O)CC(C)C)=C1O (centres undefined) [LUPULONE C] | 63 µM |  |  |  | <40% | Toxic | 
CC(C)=CCC1=C2OC(C(C)(C)O)CC2(CC=C(C)C)C(=O)C(C(=O)CC(C)C)=C1O (centres undefined) [LUPULONE D] | 11 µM |  |  |  | <40% | Toxic | < 95%
CC(C)=CCC1=C2OC(C(C)(C)O)CC2(CC=C(C)C)C(=O)C(C(=O)C(C)C)=C1O (centres undefined) [LUPULONE E] | 15 µM |  |  |  | <40% | Toxic | < 95%
